pKi: −log10 of the molar value. Non-standard residues stand in square brackets, D forms with d. Residues, ends and D or L forms follow the SMILES beside them. 2Nal = N[C@@H](Cc1ccc2ccccc2c1)C(=O)O; Arg(Me) = CNC(=N)NCCC[C@H](N)C(=O)O; d3Pal = N[C@H](Cc1cccnc1)C(=O)O; Cha = N[C@@H](CC1CCCCC1)C(=O)O; azaGly = NNC(=O)O
Tests used:
KiSS-1 receptor [1] = target: KiSS-1 receptor (Rattus norvegicus, UniProt Q924U1); assay: Binding affinity to rat KISS1R
KiSS-1 receptor [2] = target: T1, KiSS-1 receptor (Homo sapiens, UniProt Q969F8); assay: Binding affinity to human KISS1R expressed in CHO cell membranes
T1 sequence (Q969F8 whole entry): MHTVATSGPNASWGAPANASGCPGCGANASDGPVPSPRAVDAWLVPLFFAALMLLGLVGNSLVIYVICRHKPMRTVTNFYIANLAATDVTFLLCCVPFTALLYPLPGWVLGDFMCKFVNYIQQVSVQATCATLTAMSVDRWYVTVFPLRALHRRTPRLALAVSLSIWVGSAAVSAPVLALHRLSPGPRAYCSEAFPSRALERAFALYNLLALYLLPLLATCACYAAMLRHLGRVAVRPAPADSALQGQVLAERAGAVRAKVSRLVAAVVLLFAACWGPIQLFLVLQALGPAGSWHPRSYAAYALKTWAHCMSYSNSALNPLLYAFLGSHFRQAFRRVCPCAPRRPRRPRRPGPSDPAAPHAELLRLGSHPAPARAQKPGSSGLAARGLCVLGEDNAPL

KiSS-1 receptor [3] = target: T1, KiSS-1 receptor; assay: Agonist activity at recombinant human KISS1R expressed in CHO cells assessed as intracellular calcium mobilization incubated for 30 mins at 37 degC and 30 mins at room temperature by Fluo-4 NW staining-based FLIPR assay relative to Metastin (45 to 54); type: functional, cell-based
Outline: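 CHO cells stably expressing human KISS1R seeded at 15,000 cells/well, cultured 24 h, then loaded with Fluo-4 Direct in HBSS with 4 mM probenecid and 0.1% BSA (30 min 37 °C, 30 min room temperature). Compounds from 10 µM DMSO stocks diluted in sample buffer and added. Fluorescence read for 2 min at 2 s intervals. Peak counts give agonist activity. EC50 expressed as ratio to metastin(45-54).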

Sequence of KiSS-1 receptor (Rattus norvegicus, UniProt Q924U1) (Q924U1 whole entry): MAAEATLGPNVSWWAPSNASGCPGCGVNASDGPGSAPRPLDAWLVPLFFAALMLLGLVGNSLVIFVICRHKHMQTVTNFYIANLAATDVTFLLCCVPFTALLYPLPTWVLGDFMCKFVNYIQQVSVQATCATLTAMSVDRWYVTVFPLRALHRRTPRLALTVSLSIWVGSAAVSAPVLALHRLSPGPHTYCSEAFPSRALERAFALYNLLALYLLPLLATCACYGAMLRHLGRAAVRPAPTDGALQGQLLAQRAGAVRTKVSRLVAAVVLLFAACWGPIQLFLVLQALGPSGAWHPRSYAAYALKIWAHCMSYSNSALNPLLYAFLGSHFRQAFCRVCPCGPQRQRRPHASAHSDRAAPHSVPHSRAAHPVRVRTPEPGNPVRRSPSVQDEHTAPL

SMILES | pKi (KiSS-1 receptor [1]) | pKi (KiSS-1 receptor [2]) | fold change (FC) (KiSS-1 receptor [3]) | pKi (KiSS-1 receptor [2]; cho)
CNC(N)=NCCC[C@H](NC(=O)[C@H](CC(C)C)NC(=O)NNC(=O)[C@H](Cc1ccccc1)NC(=O)[C@H](CO)NC(=O)[C@H](CC(N)=O)NC(=O)[C@H](Cc1ccc2ccccc2c1)NC(=O)[C@H](N)Cc1ccc(O)cc1)C(=O)N[C@@H](Cc1ccccc1)C(N)=O (H-[dY][2Nal]NSF[azaGly]L[Arg(Me)]F-NH2) | 10.29 | 10.49 |  | 
CNC(N)=NCCC[C@H](NC(=O)[C@H](CC(C)C)NC(=O)NNC(=O)[C@H](Cc1ccccc1)NC(=O)[C@H](CO)NC(=O)[C@H](CC(N)=O)NC(=O)[C@H](Cc1c[nH]c2ccccc12)NC(=O)[C@H](N)Cc1cccnc1)C(=O)N[C@@H](Cc1ccccc1)C(N)=O | 9.89 | 9.96 |  | 
CNC(=N)NCCC[C@H](NC(=O)[C@H](CC(C)C)NC(=O)NNC(=O)[C@H](Cc1ccccc1)NC(=O)[C@H](CO)NC(=O)[C@H](CC(N)=O)NC(=O)[C@@H](Cc1c[nH]c2ccccc12)NC(=O)[C@H](N)Cc1ccc(O)cc1)C(=O)N[C@@H](Cc1ccccc1)C(N)=O (H-[dY][dW]NSF[azaGly]L[Arg(Me)]F-NH2) | 9.96 | 10.19 | 4.5 | 
CNC(=N)NCCC[C@H](NC(=O)[C@H](CC(C)C)NC(=O)NNC(=O)[C@H](Cc1ccccc1)NC(=O)[C@H](CO)NC(=O)[C@H](CC(N)=O)NC(=O)[C@H](Cc1c[nH]c2ccccc12)NC(=O)[C@H](CC(N)=O)NC(=O)[C@@H](C)N)C(=O)N[C@@H](Cc1ccccc1)C(N)=O (H-[dA]NWNSF[azaGly]L[Arg(Me)]F-NH2) | 9.28 | 9.29 | 4.9 | 
CNC(N)=NCCC[C@H](NC(=O)[C@H](CC(C)C)NC(=O)NNC(=O)[C@H](Cc1ccccc1)NC(=O)[C@H](CO)NC(=O)[C@H](CC(N)=O)NC(=O)[C@H](Cc1c[nH]c2ccccc12)NC(=O)[C@@H](CO)NC(=O)[C@H](N)Cc1ccc(O)cc1)C(=O)N[C@@H](Cc1ccccc1)C(N)=O | 10.03 | 10.07 |  | 
CNC(=N)NCCC[C@H](NC(=O)[C@H](CC(C)C)NC(=O)NNC(=O)[C@H](Cc1ccccc1)NC(=O)[C@H](CO)NC(=O)[C@H](CC(N)=O)NC(=O)[C@H](Cc1c[nH]c2ccccc12)NC(=O)[C@@H](CC(N)=O)NC(=O)[C@H](N)Cc1ccc(O)cc1)C(=O)N[C@@H](Cc1ccccc1)C(N)=O |  | 10.21 | 2.6 | 
CNC(=N)NCCC[C@H](NC(=O)[C@H](CC(C)C)NC(=O)NNC(=O)[C@H](Cc1ccccc1)NC(=O)[C@H](CO)NC(=O)[C@H](CC(N)=O)NC(=O)[C@H](Cc1c[nH]c2ccccc12)NC(=O)[C@H](CC(N)=O)NC(=O)[C@H](N)Cc1cccnc1)C(=O)N[C@@H](Cc1ccccc1)C(N)=O (H-[d3Pal]NWNSF[azaGly]L[Arg(Me)]F-NH2) | 9.85 | 9.92 | 2.3 | 
CNC(N)=NCCC[C@H](NC(=O)[C@H](CC(C)C)NC(=O)NNC(=O)[C@H](Cc1ccccc1)NC(=O)[C@H](CO)NC(=O)[C@H](CC(N)=O)NC(=O)[C@@H](Cc1c[nH]c2ccccc12)NC(=O)[C@H](CC(N)=O)NC(=O)[C@H](N)Cc1ccc(O)cc1)C(=O)N[C@@H](Cc1ccccc1)C(N)=O |  | 10.11 |  | 
CNC(N)=NCCC[C@H](NC(=O)[C@H](CC(C)C)NC(=O)NNC(=O)[C@H](Cc1ccccc1)NC(=O)[C@H](CO)NC(=O)[C@H](CC(N)=O)NC(=O)[C@H](CO)NC(=O)[C@H](N)Cc1ccc(O)cc1)C(=O)N[C@@H](Cc1ccccc1)C(N)=O (H-[dY]SNSF[azaGly]L[Arg(Me)]F-NH2) | 9.52 | 9.68 |  | 
CNC(N)=NCCC[C@H](NC(=O)[C@H](CC(C)C)NC(=O)NNC(=O)[C@H](Cc1ccccc1)NC(=O)[C@H](CO)NC(=O)[C@H](CC(N)=O)NC(=O)[C@H](Cc1ccccc1)NC(=O)[C@H](N)Cc1cccnc1)C(=O)N[C@@H](Cc1ccccc1)C(N)=O | 9.55 | 9.70 |  | 
CNC(=N)NCCC[C@H](NC(=O)[C@H](CC(C)C)NC(=O)NNC(=O)[C@H](Cc1ccccc1)NC(=O)[C@H](CO)NC(=O)[C@H](CC(N)=O)NC(=O)[C@H](CC1CCCCC1)NC(=O)[C@@H](CC(N)=O)NC(=O)[C@H](N)Cc1ccc(O)cc1)C(=O)N[C@@H](Cc1ccccc1)C(N)=O (H-[dY][dN][Cha]NSF[azaGly]L[Arg(Me)]F-NH2) | 10.12 | 10.26 | 17 | 
CNC(=N)NCCC[C@H](NC(=O)[C@H](CC(C)C)NC(=O)NNC(=O)[C@H](Cc1ccccc1)NC(=O)[C@H](CO)NC(=O)[C@H](CC(N)=O)NC(=O)[C@H](CC1CCCCC1)NC(=O)[C@@H](CC(N)=O)NC(=O)[C@H](N)Cc1cccnc1)C(=O)N[C@@H](Cc1ccccc1)C(N)=O (H-[d3Pal][dN][Cha]NSF[azaGly]L[Arg(Me)]F-NH2) | 9.74 | 9.70 | 10 | 
CNC(N)=NCCC[C@H](NC(=O)[C@H](CC(C)C)NC(=O)CNC(=O)[C@H](Cc1ccccc1)NC(=O)[C@H](CO)NC(=O)[C@H](CC(N)=O)NC(=O)[C@H](Cc1c[nH]c2ccccc12)NC(=O)[C@H](CC(N)=O)NC(=O)[C@H](N)Cc1ccc(O)cc1)C(=O)N[C@@H](Cc1ccccc1)C(N)=O |  |  |  | 10.34
CC(C)C[C@H](NC(=O)NNC(=O)[C@H](Cc1ccccc1)NC(=O)[C@H](CO)NC(=O)[C@H](CC(N)=O)NC(=O)[C@H](Cc1c[nH]c2ccccc12)NC(=O)[C@H](CC(N)=O)NC(=O)[C@@H](N)Cc1ccc(O)cc1)C(=O)N[C@@H](CCCNC(=N)N)C(=O)N[C@@H](Cc1ccccc1)C(N)=O |  | 10.35 | 1.7 | 
CNC(=N)NCCC[C@H](NC(=O)[C@H](CC(C)C)NC(=O)NNC(=O)[C@H](Cc1ccccc1)NC(=O)[C@H](CO)NC(=O)[C@H](CC(N)=O)NC(=O)[C@H](Cc1c[nH]c2ccccc12)NC(=O)[C@@H](Cc1cnc[nH]1)NC(=O)[C@H](N)Cc1ccc(O)cc1)C(=O)N[C@@H](Cc1ccccc1)C(N)=O | 10.37 | 10.48 | 6.2 | 
CNC(N)=NCCC[C@H](NC(=O)[C@H](CC(C)C)NC(=O)NNC(=O)[C@H](Cc1ccccc1)NC(=O)[C@H](CO)NC(=O)[C@H](CC(N)=O)NC(=O)[C@H](Cc1ccccc1)NC(=O)[C@H](N)Cc1ccc(O)cc1)C(=O)N[C@@H](Cc1ccccc1)C(N)=O | 9.82 | 10.07 |  | 
CC(C)C[C@H](NC(=O)CNC(=O)[C@H](Cc1ccccc1)NC(=O)[C@H](CO)NC(=O)[C@H](CC(N)=O)NC(=O)[C@H](Cc1c[nH]c2ccccc12)NC(=O)[C@H](CC(N)=O)NC(=O)[C@@H](N)Cc1ccc(O)cc1)C(=O)N[C@@H](CCCNC(=N)N)C(=O)N[C@@H](Cc1ccccc1)C(N)=O [KISSPEPTIN-10] |  | 10.41 |  | 
CNC(N)=NCCC[C@H](NC(=O)[C@H](CC(C)C)NC(=O)NNC(=O)[C@H](Cc1ccccc1)NC(=O)[C@H](CO)NC(=O)[C@H](CC(N)=O)NC(=O)[C@H](Cc1ccncc1)NC(=O)[C@H](CC(N)=O)NC(=O)[C@H](N)Cc1ccc(O)cc1)C(=O)N[C@@H](Cc1ccccc1)C(N)=O | 9.92 | 9.92 |  | 
CNC(N)=NCCC[C@H](NC(=O)[C@H](CC(C)C)NC(=O)NNC(=O)[C@H](Cc1ccccc1)NC(=O)[C@H](CO)NC(=O)[C@H](CC(N)=O)NC(=O)[C@H](Cc1ccncc1)NC(=O)[C@@H](CC(N)=O)NC(=O)[C@H](N)Cc1ccc(O)cc1)C(=O)N[C@@H](Cc1ccccc1)C(N)=O | 10.02 | 9.96 |  | 
CNC(N)=NCCC[C@H](NC(=O)[C@H](CC(C)C)NC(=O)NNC(=O)[C@H](Cc1ccccc1)NC(=O)[C@H](CO)NC(=O)[C@H](CC(N)=O)NC(=O)[C@@H](Cc1ccncc1)NC(=O)[C@H](CC(N)=O)NC(=O)[C@H](N)Cc1ccc(O)cc1)C(=O)N[C@@H](Cc1ccccc1)C(N)=O | 9.92 | 9.92 |  | 
CNC(=N)NCCC[C@H](NC(=O)[C@H](CC(C)C)NC(=O)NNC(=O)[C@H](Cc1ccccc1)NC(=O)[C@H](CO)NC(=O)[C@H](CC(N)=O)NC(=O)[C@H](Cc1ccncc1)NC(=O)[C@@H](CC(N)=O)NC(=O)[C@@H](N)Cc1ccc(O)cc1)C(=O)N[C@@H](Cc1ccccc1)C(N)=O |  |  | 2.7 | 
CNC(N)=NCCC[C@H](NC(=O)[C@H](CC(C)C)NC(=O)NNC(=O)[C@H](Cc1ccccc1)NC(=O)[C@H](CO)NC(=O)[C@H](CC(N)=O)NC(=O)[C@H](Cc1ccncc1)NC(=O)[C@@H](CC(N)=O)NC(=O)[C@@H](N)Cc1ccc(O)cc1)C(=O)N[C@@H](Cc1ccccc1)C(N)=O | 9.80 | 9.68 |  | 
CNC(=N)NCCC[C@H](NC(=O)[C@H](CC(C)C)NC(=O)NNC(=O)[C@H](Cc1ccccc1)NC(=O)[C@H](CO)NC(=O)[C@H](CC(N)=O)NC(=O)[C@H](Cc1ccccc1)NC(=O)[C@@H](CC(N)=O)NC(=O)[C@H](N)Cc1ccc(O)cc1)C(=O)N[C@@H](Cc1ccccc1)C(N)=O (H-[dY][dN]FNSF[azaGly]L[Arg(Me)]F-NH2) |  |  | 1.5 | 
CNC(=N)NCCC[C@H](NC(=O)[C@H](CC(C)C)NC(=O)NNC(=O)[C@H](Cc1ccccc1)NC(=O)[C@H](CO)NC(=O)[C@H](CC(N)=O)NC(=O)[C@H](Cc1ccccc1)NC(=O)[C@H](N)Cc1cccnc1)C(=O)N[C@@H](Cc1ccccc1)C(N)=O |  |  | 5.8 | 
CC[C@H](C)[C@H](NC(=O)[C@H](N)Cc1ccc(O)cc1)C(=O)N[C@@H](CC(N)=O)C(=O)N[C@@H](CO)C(=O)N[C@@H](Cc1ccccc1)C(=O)NNC(=O)N[C@@H](CC(C)C)C(=O)N[C@@H](CCCNC(=N)NC)C(=O)N[C@@H](Cc1ccccc1)C(N)=O (H-[dY]INSF[azaGly]L[Arg(Me)]F-NH2) | 9.89 | 9.92 | 14 | 
CNC(=N)NCCC[C@H](NC(=O)[C@H](CC(C)C)NC(=O)NNC(=O)[C@H](Cc1ccccc1)NC(=O)[C@H](CO)NC(=O)[C@H](CC(N)=O)NC(=O)[C@@H](NC(=O)[C@H](N)Cc1ccc(O)cc1)[C@@H](C)O)C(=O)N[C@@H](Cc1ccccc1)C(N)=O (H-[dY]TNSF[azaGly]L[Arg(Me)]F-NH2) | 9.62 | 9.70 | 8.9 | 

From ChEMBL document CHEMBL3085624, “Design, synthesis, and biological evaluation of novel investigational nonapeptide KISS1R agonists with testosterone-suppressive activity” (J Med Chem, 2013)
